“And” between values parts separate entries of the source, which are not always exact repeats. Equal entries are not always repeated.
Tests used:
[1] = test system: A. baumannii strains and K. pneumoniae strains; experiment: Dansyl polymyxin permeability assay; type: cell-based; details: increasing concentrations of AR-12; depending on the strain; DP 0.6 μM
Procedure, shortened: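 Log-phase cells (overnight culture subcultured 1:100 for 2–3 h) were pelleted at 0.5 OD-equivalent and resuspended in 1 ml of 5 mM HEPES at room temperature. Fluorescence was read at room temperature (ex 320, em 500 nm), with cell-free wells subtracted. Two or more repeats.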

B. mallei = type: cell-based, Burkholderia mallei
[2] = Pharmacokinetic study in mice, oral; type: in vivo, Balb/c mice
Procedure, shortened: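 Female Balb/c mice received a single oral dose of test compound at 80 mg/kg, formulated at 8 mg/mL in 10% Solutol HS 15. Plasma was sampled at 0, 0.5, 1, 2, 4, 8, 10 and 24 h, with 3 mice per time point. Drug levels were quantified by HPLC.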

Serratia marcescens = type: cell-based
[3] = Maximum tolerated dose in mice; type: in vivo; details: p.o.
B. pseudomallei = type: cell-based, Burkholderia pseudomallei
[4] = test system: panel of MDR Gram-negative pathogenic bacterial strains; experiment: Broth dilution MIC, whole panel; type: cell-based; details: for fold reduction of MIC in the presence of AR-12: certain polymyxin-resistant Gram-negative bacterial strains
Procedure, shortened: (§1)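 Colonies from Mueller-Hinton II agar (37°C, overnight) were suspended in PBS, sized by OD600 and diluted in CAMHB, giving a final inoculum of 5×10^5 CFU/ml. Single-drug MICs: 96-well round-bottom plates, static 37°C for 18–24 h, growth scored visually. Checkerboard: twofold polymyxin B or colistin (0.13–64 or 128 μg/ml) against twofold test compound (1–64 or 128 μg/ml; DMSO stock), incubated 16–20 h.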

Enterobacter cloacae = type: cell-based
cyclooxygenase 2 (COX-2) = details: eukaryotic host; cited from earlier work
Francisella strains = details: cited from earlier work
Proteus mirabilis = type: cell-based
Providencia stuartii = type: cell-based
Protein binding in mice = type: in vitro ADME
[5] = test system: ampicillin and kanamycin-resistant E. coli strain; details: laboratory-generated ampicillin and kanamycin-resistant E. coli; cited from earlier work
[6] = test system: MDR clinical isolate of N. gonorrhoeae; details: cited from earlier work
K. pneumoniae [7] = experiment: Broth microdilution MIC, alone and with AR-12; type: cell-based, Klebsiella pneumoniae; details: for MIC: drug alone; for MIC (4 µg/ml AR-12): with 4 µg/ml AR-12
Procedure, shortened: as §1

[8] = test system: A. baumannii and K. pneumoniae strains; experiment: N-phenyl-1-naphthylamine; type: cell-based; details: AR-12 4 μg/ml and 8 μg/ml
Procedure, shortened: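 Cell suspensions were prepared as for the dansyl polymyxin assay (log phase, in 5 mM HEPES). Cells were added at 1:4 to a HEPES/NPN/test compound mix, in triplicate. Fluorescence was read at room temperature (ex 355, em 405 nm), with cell-free wells subtracted. Two or more independent repeats.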

[9] = test system: Francisella tularensis and F. novicida in THP-1 macrophages; details: cited from earlier work
A. baumannii [10] = experiment: Broth microdilution MIC, alone and with AR-12; type: cell-based, Acinetobacter baumannii; details: for MIC: strain 34299 (JMI Laboratories), drug alone; for fold reduction of MIC in the presence of 4 μg/ml of AR-12: MDR A. baumannii (2 out of 4 strains tested); for MIC (4 µg/ml AR-12): strain 34299, with 4 µg/ml AR-12
Procedure, shortened: as §1

A. baumannii [11] = experiment: Bacterial growth assay; type: cell-based, Acinetobacter baumannii
Procedure, shortened: (§2)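 Cultures were grown overnight (~16 h) in CAMHB at 37°C with shaking, then subcultured 1:100 for 2–3 h to log phase. 5×10^5 CFU/ml were dispensed into CAMHB wells holding preset drug concentrations, in triplicate. Plates were shaken at 37°C, with OD600 read automatically every 15 min for 24 h. Two or more independent repeats.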

K. pneumoniae [12] = experiment: Bacterial growth assay; type: cell-based, Klebsiella pneumoniae
Procedure, shortened: as §2

[13] = strain 30835 (JMI Laboratories)

Which “enhancement of dansyl polymyxin B (DP) fluorescence” value [1] does the source give for `NCC(=O)Nc1ccc(-n2nc(C(F)(F)F)cc2-c2ccc3c(ccc4ccccc43)c2)cc1` [AR-12] here?
The value was 25–50 fold.

What about the MIC (B. mallei) of the same compound?
Its MIC is >128 µg/mL.

What about the bioavailability [2] of the same compound?
The bioavailability was “poor”.

And the “AUC (0–24 hrs)” value ([2]; 80 mg/kg, p.o., q.d.)?
The value was 41400 ng·h/mL.

And the Cmax ([2]; 80 mg/kg, p.o., q.d.)?
Its Cmax is 2100 ng/mL.

What about the Tmax ([2]; 80 mg/kg, p.o., q.d.) of the same compound?
Its Tmax is 10 h.

And the “plasma levels sustained over a 24 hrs period” value ([2]; 80 mg/kg, p.o., q.d.)?
The value was 1.5–2.1 μg/mL and ~ 2 μg/mL.

And the MIC (Serratia marcescens)?
Its MIC is >64 µg/mL.

What about the maximum tolerated dose [3] of the same compound?
Its maximum tolerated dose is 100 mg/kg.

And the MIC (B. pseudomallei)?
The MIC was >128 µg/mL.

And the “lowest AR-12 concentration at which the potentiating activity was observed for majority of the MDR strains” value ([4]; combination with polymyxin B or colistin)?
The value was 4 µg/mL.

What about the “MIC of AR-12 alone” value ([4]; panel of MDR pathogens, tested upto 64 µg/ml) of the same compound?
Its value is > 64 µg/mL.

What about the MIC (Enterobacter cloacae) of the same compound?
Its MIC is >64 µg/mL.

And the COX-2 inhibitory activities (cyclooxygenase 2 (COX-2))?
Its COX-2 inhibitory activities is “devoid of cyclooxygenase 2 (COX-2) inhibitory activities”.

And the direct antibacterial activity (Francisella strains)?
The direct antibacterial activity was “did not have any direct antibacterial activity”.

And the MIC (Proteus mirabilis)?
The MIC was >64 µg/mL.

And the MIC (Providencia stuartii)?
Its MIC is >64 µg/mL.

And the protein bound (Protein binding in mice)?
The protein bound was 99%.

What about the bacterial growth [5] of the same compound?
The bacterial growth was “significantly inhibited the growth”.

And the bacterial proliferation [6]?
The bacterial proliferation was “reduced the proliferation”.

And the MIC (K. pneumoniae [7]; strain 0010 (CDC))?
The MIC was >64 µg/mL.

What about the MIC (K. pneumoniae [7]; strain 101434 (USAMRIID)) of the same compound?
Its MIC is >64 µg/mL.

What about the MIC (K. pneumoniae [7]; strain 101522 (USAMRIID)) of the same compound?
Its MIC is >64 µg/mL.

What about the MIC (K. pneumoniae [7]; strain 101783 (USAMRIID)) of the same compound?
Its MIC is >64 µg/mL.

What about the “effect on NPN fluorescence (outer membrane permeability)” value [8] of the same compound?
The value was “increased the fluorescence of NPN”.

What about the “intracellular survival of bacteria in macrophages” value [9] of the same compound?
Its value is “inhibit the intracellular survival”.

What about the MIC (A. baumannii [10]) of the same compound?
The MIC was >128 µg/mL.

Which MIC (B. mallei) does the source give for polymyxin B here?
Its MIC is 128 µg/mL.

What about the “MIC (4 µg/ml AR-12)” value (B. mallei) of the same compound?
Its value is 128 µg/mL.

What about the MIC (Serratia marcescens) of the same compound?
Its MIC is >64 µg/mL.

What about the “MIC (4 µg/ml AR-12)” value (Serratia marcescens) of the same compound?
The value was >64 µg/mL and 64 µg/mL.

And the MIC (B. pseudomallei)?
Its MIC is >128 µg/mL.

What about the “MIC (4 µg/ml AR-12)” value (B. pseudomallei) of the same compound?
Its value is >128 µg/mL.

What about the “fold reduction of MIC in the presence of AR-12” value [4] of the same compound?
The value was 4–60 fold.

And the MIC (Proteus mirabilis)?
The MIC was >64 µg/mL.

What about the “MIC (4 µg/ml AR-12)” value (Proteus mirabilis) of the same compound?
The value was 64 µg/mL and >64 µg/mL.

And the MIC (Providencia stuartii)?
The MIC was >64 µg/mL.

What about the “MIC (4 µg/ml AR-12)” value (Providencia stuartii) of the same compound?
Its value is >64 µg/mL.

What about the MIC (K. pneumoniae [7]; strain 0010 (CDC)) of the same compound?
The MIC was 2 µg/mL.

And the “MIC (4 µg/ml AR-12)” value (K. pneumoniae [7]; strain 0010)?
Its value is 2 µg/mL.

And the MIC (K. pneumoniae [7]; [13])?
The MIC was 128 µg/mL.

What about the “MIC (4 µg/ml AR-12)” value (K. pneumoniae [7]; strain 30835) of the same compound?
The value was ≤2 µg/mL.

And the MIC (K. pneumoniae [7]; strain 101434 (USAMRIID))?
Its MIC is 64 µg/mL.

And the “MIC (4 µg/ml AR-12)” value (K. pneumoniae [7]; strain 101434)?
The value was 16 µg/mL.

What about the MIC (K. pneumoniae [7]; strain 101522 (USAMRIID)) of the same compound?
The MIC was 64 µg/mL.

What about the MIC (K. pneumoniae [7]; strain 101783 (USAMRIID)) of the same compound?
Its MIC is >64 µg/mL.

What about the “MIC (4 µg/ml AR-12)” value (K. pneumoniae [7]; strain 101783) of the same compound?
Its value is 2 µg/mL.

And the “fold reduction of MIC in the presence of 4 μg/ml of AR-12” value (shortened to “fold reduction … of 4 μg/ml of AR-12”) (A. baumannii [10])?
The value was 4–16 fold.

And the MIC (A. baumannii [10])?
Its MIC is 16 µg/mL.

And the “MIC (4 µg/ml AR-12)” value (A. baumannii [10])?
The value was ≤2 µg/mL.

Which MIC (Serratia marcescens) does the source give for colistin here?
The MIC was >64 µg/mL.

And the “MIC (4 µg/ml AR-12)” value (Serratia marcescens)?
The value was >64 µg/mL.

And the “fold reduction of MIC in the presence of AR-12” value [4]?
The value was 4–60 fold.

What about the “MIC (4 µg/ml AR-12)” value (Enterobacter cloacae) of the same compound?
Its value is 16 µg/mL.

What about the MIC (Proteus mirabilis) of the same compound?
The MIC was >64 µg/mL.

And the “MIC (4 µg/ml AR-12)” value (Proteus mirabilis)?
Its value is >64 µg/mL.

And the MIC (Providencia stuartii)?
The MIC was >64 µg/mL.

And the “MIC (4 µg/ml AR-12)” value (Providencia stuartii)?
The value was >64 µg/mL.

What about the “colistin concentration giving growth inhibition” value (A. baumannii [11]; MDR A. baumannii 34299, colistin alone) of the same compound?
The value was > 32 µg/mL.

And the “colistin concentration giving growth inhibition” value (A. baumannii [11]; MDR A. baumannii 34299, in the presence of 4 μg/ml AR-12)?
Its value is 1 µg/mL.

And the “colistin concentration giving growth inhibition” value (A. baumannii [11]; polymyxin sensitive ATCC A. baumannii 19606, colistin alone)?
Its value is 0.5 µg/mL.

What about the “colistin concentration giving growth inhibition” value (A. baumannii [11]; polymyxin sensitive ATCC A. baumannii 19606, in the presence of 4 μg/ml AR-12) of the same compound?
The value was 0.015 µg/mL.

And the “fold reduction … of 4 μg/ml of AR-12” value (K. pneumoniae [7]; MDR K. pneumoniae (polymyxin B 7 out of 7, colistin 5 out of 7 strains tested))?
Its value is 4–60 fold.

What about the MIC (K. pneumoniae [7]; strain 0010 (CDC)) of the same compound?
The MIC was 8 µg/mL.

What about the “MIC (4 µg/ml AR-12)” value (K. pneumoniae [7]; strain 0010) of the same compound?
The value was 8 µg/mL.

And the MIC (K. pneumoniae [7]; [13])?
Its MIC is >64 µg/mL.

And the “MIC (4 µg/ml AR-12)” value (K. pneumoniae [7]; strain 30835)?
The value was 16 µg/mL.

What about the MIC (K. pneumoniae [7]; strain 101434 (USAMRIID)) of the same compound?
Its MIC is >64 µg/mL.

What about the “MIC (4 µg/ml AR-12)” value (K. pneumoniae [7]; strain 101434) of the same compound?
The value was 16 µg/mL.

And the MIC (K. pneumoniae [7]; strain 101522 (USAMRIID))?
Its MIC is >64 µg/mL.

And the “MIC (4 µg/ml AR-12)” value (K. pneumoniae [7]; strain 101522)?
The value was 8 µg/mL.

And the MIC (K. pneumoniae [7]; strain 101783 (USAMRIID))?
Its MIC is >64 µg/mL.

And the “MIC (4 µg/ml AR-12)” value (K. pneumoniae [7]; strain 101783)?
The value was 1 µg/mL.

And the “colistin concentration giving growth inhibition” value (K. pneumoniae [12]; MDR K. pneumoniae 30835, colistin alone)?
Its value is 8 µg/mL.

And the “colistin concentration giving growth inhibition” value (K. pneumoniae [12]; MDR K. pneumoniae 30835, in the presence of 4 μg/ml AR-12)?
The value was 1 µg/mL.

And the “colistin concentration giving growth inhibition” value (K. pneumoniae [12]; polymyxin sensitive ATCC K. pneumoniae 13833, colistin alone)?
Its value is 2 µg/mL.

What about the “colistin concentration giving growth inhibition” value (K. pneumoniae [12]; polymyxin sensitive ATCC K. pneumoniae 13833, in the presence of 4 μg/ml AR-12) of the same compound?
Its value is 0.125 µg/mL.

And the “fold reduction … of 4 μg/ml of AR-12” value (A. baumannii [10])?
The value was 4–16 fold.

And the MIC (A. baumannii [10])?
Its MIC is >64 µg/mL.

And the “MIC (4 µg/ml AR-12)” value (A. baumannii [10])?
The value was 4 µg/mL.
